pEC50, pIC50: −log10 of the molar value.
Key:
ABCG2 [1] = biological target: T1, ABCG2 (Homo sapiens, UniProt Q9UNQ0); test: Inhibition of human ABCG2 expressed in MDCK2 cells co-expressing GFP preincubated for 30 mins followed by Hoechst 33342 addition and measured every 60 sec for 120 mins by fluorescence assay relative to control; type: cell-based, MDCK-II; settings: probe Hoechst 33342, read-out: Imax
T1 sequence (Q9UNQ0 whole entry): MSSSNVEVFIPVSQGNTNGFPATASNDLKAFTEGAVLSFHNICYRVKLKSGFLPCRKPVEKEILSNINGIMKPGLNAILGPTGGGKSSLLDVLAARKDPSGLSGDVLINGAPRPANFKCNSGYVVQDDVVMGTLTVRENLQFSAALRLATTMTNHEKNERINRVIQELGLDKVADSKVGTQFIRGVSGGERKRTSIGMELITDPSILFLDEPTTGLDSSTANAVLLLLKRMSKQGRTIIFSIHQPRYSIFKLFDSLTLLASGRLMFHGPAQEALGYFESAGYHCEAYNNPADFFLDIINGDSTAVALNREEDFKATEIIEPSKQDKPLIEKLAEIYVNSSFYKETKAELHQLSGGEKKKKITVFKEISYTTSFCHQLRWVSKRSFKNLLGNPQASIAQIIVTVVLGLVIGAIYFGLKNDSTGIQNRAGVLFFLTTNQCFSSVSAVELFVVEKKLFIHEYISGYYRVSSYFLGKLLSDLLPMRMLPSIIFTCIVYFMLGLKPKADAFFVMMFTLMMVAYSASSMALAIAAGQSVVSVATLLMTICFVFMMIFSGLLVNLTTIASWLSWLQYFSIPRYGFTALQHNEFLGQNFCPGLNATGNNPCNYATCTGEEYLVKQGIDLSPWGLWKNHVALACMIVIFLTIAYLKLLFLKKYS
Procedure, shortened: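 MDCK II cells transfected with human ABCG2 cDNA C-terminally fused to GFP. Steady-state means vs log concentration fitted by 3- or 4-parameter logistic to give IC50.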

[2] = biological target: T2, Broad substrate specificity ATP-binding cassette transporter ABCG2 (Homo sapiens, UniProt Q9UNQ0); test: Inhibition of human ABCG2-mediated multidrug resistance in MDCK2 cells assessed as potentiation of SN-38-induced cytotoxicity by measuring time need to achieve half maximal cell death at 10 to 50 nM measured up to 7 days by MTT assay; type: cell-based; settings: mdck-ii, 168 h, dose 10-50 nM, time <=7 day
T2 sequence (Q9UNQ0 whole entry): T1 sequence (Q9UNQ0 whole entry)
Procedure, shortened: (§1)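 Time-dependent reversal in ABCG2-GFP MDCK II cells: SN-38 at 0.5 µM with modulator at 0, 10, 25 or 50 nM. Seeding density decreased with assay day (10,000 cells for day 1 down to 200 for day 7). MTT viability read daily for 7 days. Results normalised to medium-only cells or to SN-38 alone. Curve inflection points plotted vs modulator concentration to derive tmax, tmin, ctmin and c½tmax. Triplicates, at least three experiments; multiple t-test.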

[3] = biological target: T2, Broad substrate specificity ATP-binding cassette transporter ABCG2; test: Inhibition of human ABCG2-mediated multidrug resistance in MDCK2 cells assessed as potentiation of SN-38-induced cytotoxicity at 10 to 50 nM after 5 days by MTT assay; type: cell-based; settings: mdck-ii, 120 h, dose 10-50 nM, time 5 day
[4] = Growth inhibition of MDCK2 cells after 72 hrs by MTT assay; type: cell-based, Canis lupus familiaris, MDCK-II; settings: dog
Procedure, shortened: (§2)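 MTT viability assay. Compound dilutions in culture medium (3.2 to 1000 µM as prepared). About 2,000 cells per well, 72 h at 37 °C, 5% CO2. Culture medium set as 100% and 10% DMSO as 0% viability. MTT added for 1 h, formazan dissolved in DMSO, absorbance read at 570 nm with 690 nm background. GI50 from nonlinear regression of absorbance vs log concentration; at least three independent experiments, duplicates, mean ± SEM.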

[5] = Effect on total ABCG2 in MDCK2 cells at 10 nM after 4 to 7 days in presence of SN-38 by Western blot analysis; type: ADME, cell-based, Canis lupus familiaris; settings: dog, mdck-ii, 0.01 µM, time 4-7 day
Procedure, shortened: (§3)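 ABCG2-GFP MDCK II cells seeded in T25 flasks (86,000 for 4 days, 17,200 for 7 days). Exposed to modulator (10 nM) and/or SN-38 (0.5 µM) for 4 or 7 days. 15 µg protein run on stain-free 10% SDS-PAGE and transferred to PVDF. Probed with BXP-21 (1:200, overnight, 4 °C) and HRP secondary, ECL detection. Bands normalised to total protein and to the untreated control; one-sample t-test.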

[6] = biological target: T2, Broad substrate specificity ATP-binding cassette transporter ABCG2; test: Inhibition of human ABCG2-mediated multidrug resistance in MDCK2 cells assessed as potentiation of SN-38-induced cytotoxicity at 10 nM after 7 days by MTT assay relative to SN-38 alone; type: cell-based; settings: mdck-ii, 168 h, 0.01 µM, time 7 day; procedure, shortened: as §1
[7] = biological target: T2, Broad substrate specificity ATP-binding cassette transporter ABCG2; test: Inhibition of human ABCG2-mediated multidrug resistance in MDCK2 cells assessed as potentiation of SN-38-induced cytotoxicity by measuring half-maximal cell death acceleration at 10 to 50 nM measured at 5.75 days by MTT assay; type: cell-based, MDCK-II; settings: dose 10-50 nM, time 5.7 day; read-out: Activity
Procedure, shortened: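 MDCK II cells transfected with human ABCG2–GFP were exposed to SN-38 at 0.5 µM final, alone or with modulator at 0, 10, 25 or 50 nM. Cells were seeded at 10,000 down to 200 per well according to read-out day and kept at 37 °C, 5% CO2. MTT viability was read daily for 7 days. Inflection points of the viability–time curves were regressed against modulator concentration. At least 3 independent experiments, triplicates.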

MDCK-II [8] = test: Cytotoxicity against MDCK2 cells assessed as reduction in cell viability at 10 uM after 72 hrs by MTT assay; type: cell-based, Canis lupus familiaris; settings: dog
Procedure, shortened: (§4)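 Single-concentration screen at 10 µM in MDCK II BCRP and parental MDCK II cells. MTT assay, 72 h at 37 °C, 5% CO2. Viability referenced to culture medium (100%) and 10% DMSO (0%). Mean ± SEM of at least three independent experiments with duplicates.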

[9] = biological target: T2, Broad substrate specificity ATP-binding cassette transporter ABCG2; test: Inhibition of human ABCG2 expressed in MDCK2 cells co-expressing GFP preincubated for 15 mins followed by pheophorbideA addition and measured after 2 hrs by flow cytometric analysis; type: cell-based, MDCK-II
Procedure, shortened: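 Pheophorbide A added to 0.5 µM final and incubated 2 h. Read by flow cytometry (ex 488, em 695/50 nm); GFP expression checked at 525/30 nm. IC50 from 3- or 4-parameter logistic fit.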

[10] = biological target: T2, Broad substrate specificity ATP-binding cassette transporter ABCG2; test: Inhibition of human ABCG2 expressed in MDCK2 cells co-expressing GFP preincubated for 30 mins followed by Hoechst 33342 addition and measured every 60 sec for 120 mins by fluorescence assay; type: cell-based, MDCK-II
Procedure, shortened: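 MDCK II cells transfected with human ABCG2 cDNA C-terminally fused to GFP. Hoechst 33342 added at 1 µM final. Fluorescence (ex 355, em 460 nm) read every 60 s for 120 min. Steady-state means vs log concentration fitted by 3- or 4-parameter logistic to give IC50.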

[11] = Down regulation of ABCG2 in MDCK2 cells at 10 nM after 4 days by Western blot analysis; type: functional, Canis lupus familiaris, MDCK-II; settings: time 4 day; procedure, shortened: as §3
[12] = biological target: T2, Broad substrate specificity ATP-binding cassette transporter ABCG2; test: Inhibition of human ABCG2-mediated multidrug resistance in MDCK2 cells assessed as potentiation of SN-38-induced cytotoxicity at 10 to 50 nM measured up to 7 days by MTT assay; type: cell-based; settings: mdck-ii, 168 h, dose 10-50 nM, time <=7 day; procedure, shortened: as §1
ABCG2 [13] = test: Therapeutic ratio of GI50 for Growth inhibition of MDCK2 cells over expressing human ABCG2 to IC50 for inhibition of human ABCG2 expressed in MDCK2 cells co-expressing GFP preincubated for 15 mins followed by pheophorbideA addition and measured after 2 hrs by flow cytometric analysis; type: toxicity, cell-based; settings: dog, MDCK2 cells overexpressing human ABCG2, probe pheophorbide A; read-out: TI
[14] = Growth inhibition of MDCK2 cells over expressing human ABCG2 after 72 hrs by MTT assay; type: ADME, cell-based, Canis lupus familiaris, MDCK-II; settings: dog, MDCK2 cells overexpressing human ABCG2; procedure, shortened: as §2
[15] = Down regulation of ABCG2 in MDCK2 cells at 10 nM after 7 days by Western blot analysis; type: functional, Canis lupus familiaris, MDCK-II; settings: time 7 day; procedure, shortened: as §3
ABCG2 [16] = test: Therapeutic ratio of GI50 for Growth inhibition of MDCK2 cells over expressing human ABCG2 to IC50 for inhibition of human ABCG2 expressed in MDCK2 cells co-expressing GFP preincubated for 30 mins followed by Hoechst 33342 addition and measured every 60 sec for 120 mins by fluorescence assay; type: toxicity, cell-based; settings: dog, MDCK2 cells overexpressing human ABCG2, probe Hoechst 33342; read-out: TI
MDCK-II [17] = test: Cytotoxicity against MDCK2 cells over expressing human ABCG2 at 10 uM assessed as reduction in cell viability after 72 hrs by MTT assay; type: ADME, cell-based, Canis lupus familiaris; settings: dog; procedure, shortened: as §4
ABCG2 [18] = biological target: T1, ABCG2; test: Inhibition of human ABCG2 expressed in MDCK2 cells co-expressing GFP preincubated for 15 mins followed by pheophorbideA addition and measured after 2 hrs by flow cytometric analysis relative to control; type: cell-based, MDCK-II; settings: probe pheophorbide A, read-out: Imax
[19] = biological target: ATP-dependent translocase ABCB1 (Homo sapiens, UniProt P08183); test: Inhibition of human ABCB1 expressed in A2780/ADR cells preincubated for 30 mins followed by calcein AM addition and measured every 60 secs for 60 mins by fluorescence assay; type: cell-based
Sequence of ATP-dependent translocase ABCB1 (P08183 whole entry): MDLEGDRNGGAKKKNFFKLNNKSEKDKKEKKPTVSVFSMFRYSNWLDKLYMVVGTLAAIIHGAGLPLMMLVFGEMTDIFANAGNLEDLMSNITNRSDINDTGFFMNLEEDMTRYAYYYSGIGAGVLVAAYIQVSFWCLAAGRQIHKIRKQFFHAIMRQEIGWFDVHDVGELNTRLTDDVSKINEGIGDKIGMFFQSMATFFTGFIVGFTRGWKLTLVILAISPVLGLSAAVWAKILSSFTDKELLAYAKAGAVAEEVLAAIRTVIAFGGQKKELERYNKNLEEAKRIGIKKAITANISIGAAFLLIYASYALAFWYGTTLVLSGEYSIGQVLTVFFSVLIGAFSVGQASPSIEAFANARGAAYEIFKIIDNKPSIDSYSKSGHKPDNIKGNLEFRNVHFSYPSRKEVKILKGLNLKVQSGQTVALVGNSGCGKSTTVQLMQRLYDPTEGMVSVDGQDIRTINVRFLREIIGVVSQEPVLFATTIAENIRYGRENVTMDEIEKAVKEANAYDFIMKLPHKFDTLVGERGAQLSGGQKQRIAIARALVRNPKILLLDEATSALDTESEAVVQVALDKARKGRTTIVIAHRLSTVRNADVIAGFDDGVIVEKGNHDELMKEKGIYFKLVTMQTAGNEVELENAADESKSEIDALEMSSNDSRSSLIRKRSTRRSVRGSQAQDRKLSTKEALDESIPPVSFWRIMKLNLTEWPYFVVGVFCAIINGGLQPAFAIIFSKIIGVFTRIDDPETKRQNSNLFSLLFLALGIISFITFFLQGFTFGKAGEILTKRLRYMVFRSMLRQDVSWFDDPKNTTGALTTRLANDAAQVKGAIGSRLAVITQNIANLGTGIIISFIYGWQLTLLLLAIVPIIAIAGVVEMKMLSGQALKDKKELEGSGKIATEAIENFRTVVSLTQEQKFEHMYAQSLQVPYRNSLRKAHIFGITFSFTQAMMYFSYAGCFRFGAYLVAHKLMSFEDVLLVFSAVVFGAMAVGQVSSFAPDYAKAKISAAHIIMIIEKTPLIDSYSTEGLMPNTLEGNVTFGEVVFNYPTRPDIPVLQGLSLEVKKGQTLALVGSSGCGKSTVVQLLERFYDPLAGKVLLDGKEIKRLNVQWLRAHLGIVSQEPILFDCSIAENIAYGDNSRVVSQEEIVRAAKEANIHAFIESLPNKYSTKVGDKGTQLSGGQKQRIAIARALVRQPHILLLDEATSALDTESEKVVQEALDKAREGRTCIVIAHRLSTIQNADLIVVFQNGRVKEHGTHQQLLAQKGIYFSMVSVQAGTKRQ
Procedure, shortened: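 ABCB1 in A2780/ADR cells (kept resistant by one passage in 1 µM doxorubicin every 10 passages). 30,000 cells per well in Krebs-HEPES buffer, preincubated 30 min at 37 °C with inhibitor. Calcein AM added from a 3.125 µM solution. Fluorescence (ex 485, em 520 nm) read every 60 s for 60 min. Initial linear slopes vs log concentration fitted to give IC50.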

[20] = biological target: T2, Broad substrate specificity ATP-binding cassette transporter ABCG2; test: Inhibition of ABCG2 in human MCF7/MX cells at 1 uM incubated for 2 hrs in presence of pheophorbide A by confocal laser scanning microscopic method; type: cell-based; settings: mcf7x
Procedure, shortened: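 MCF-7/MX cells, 1×10^5 per dish, grown 48 h to 50-60% confluence, then switched to Krebs-HEPES buffer. Pheophorbide A (0.5 µM) applied with inhibitor (1 µM) for 2 h at 37 °C, 5% CO2. Confocal imaging at ex 405 nm, em 662-737 nm, stage at 37 °C; parental MCF-7 imaged for comparison.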

pIC50 [19] | inhibition (INH) [20] | Compound | Emax at 2 h (ABCG2 [1]) | Tmin [2] | inhibition (INH) [3] | GI50 at 72 h [4] | Activity [5] | fold change (FC) [6] | pEC50 [7] | Activity (MDCK-II [8]) | pIC50 [9] | pIC50 [10] | Activity [11] | inhibition (INH) [12] | selectivity ratio at 2 h (ABCG2 [13]) | GI50 at 72 h [14] | Activity [15] | selectivity ratio (ABCG2 [16]) | Activity (MDCK-II [17]) | Emax at 2 h (ABCG2 [18])
– | – | Cc1cc(Nc2ccc(C#N)c(C)c2)nc(-c2ccccc2)n1 | 106% | 4.25 days | Active | 15.7 µM | Non-Toxic | 2 | 7.76 | Non-Toxic | 6.76 | 7.03 | 36% | Active | 90 | 15.7 µM | 24% | 167 | Non-Toxic | 76%
4.87 | Active | Cc1cc(Nc2ccc3nccnc3c2)nc(-c2ccccc2)n1 | – | – | – | – | – | – | – | Non-Toxic | 6.51 | – | – | – | – | – | – | – | Non-Toxic | 100%

Reference: ChEMBL document CHEMBL4725354 (J Med Chem, 2020)
